This is an account of results in ChEMBL document CHEMBL4673403, “Development of a Hematopoietic Prostaglandin D Synthase-Degradation Inducer” (ACS Med Chem Lett, 2021).

The source made the active and inactive calls. The calls are words filed in the database; no cut-off is given here.

Data set [1] addresses T1, Hematopoietic prostaglandin D synthase (Homo sapiens, UniProt O60760). In words: Induction of HPGDS degradation in human KU812 cells at 1 uM measured after 6 hrs in presence of TFC-007 by Western blot analysis. It counts as cell-based. The settings on record: KU812 cell line. The procedure, abridged: (§1)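 KU812 cells incubated 6 h with 1 μM degrader or with the ligand mixture (TFC-007 plus pomalidomide, 1 μM each). Western blot H-PGDS/β-actin normalized to vehicle as 100; means ± SD, n = 3; two-tailed t test.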

The target in data set [2] is T1, Hematopoietic prostaglandin D synthase. Nature of the data set: Inhibition of recombinant human HPGDS.
The target of data set [3] is Baculoviral IAP repeat-containing protein 2/Hematopoietic prostaglandin D synthase (Homo sapiens) (UniProt Q13490+O60760). In words: SNIPER activity at IAP1/HPGDS in human KU812 cells assessed as reduction in HPGDS protein level up to 1000 nM measured after 6 hrs by Western blot analysis. The class given is cell-based. The settings on record: KU812 cell line, dose nM <=1000, time 6.0 hrs. For orientation: Immunoblotting shows a protein as a band on a membrane.

Data set [4] addresses T1, Hematopoietic prostaglandin D synthase. In words: Inhibition of HPGDS in human KU812 cells assessed as reduction in PGD2 level at 10 to 100 nM incubated for 24 hrs followed by A23187 treatment and measured after 30 mins and subsequent compound washout then further incubated for 6 hrs in compound-free medium by ELISA. The class given is cell-based. The settings on record: KU812 cell line, dose 10-100 nM, time 1470.0 min. The procedure, abridged:
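KU812 cells exposed to compounds 24 h, washed four times, kept 6 h compound-free, then stimulated with 5 μM A23187 for 30 min; medium PGD2 measured. Means ± SD, n = 3; two-tailed t test.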
On the technique in general: An ELISA detects its analyte on a solid surface through an enzyme-linked reagent.

Data set [5] is described as follows: Solubility of the compound. It counts as physicochemical.
Data set [6] has as its target T1, Hematopoietic prostaglandin D synthase. In words: Inhibition of HPGDS in human KU812 cells assessed as reduction in PGD2 level at 10 to 100 nM incubated for 24 hrs followed by A23187 treatment and measured after 30 mins by ELISA. It counts as cell-based. The settings on record: KU812 cell line, dose 10-100 nM, time 1470.0 min. An outline of the steps:
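After 24 h compound exposure, KU812 cells stimulated with 5 μM A23187 for 30 min with compound still present; PGD2 measured in medium. Means ± SD, n = 3; two-tailed t test.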

The target of data set [7] is T2, Protein cereblon/Hematopoietic prostaglandin D synthase (Homo sapiens) (UniProt O60760+Q96SW2). Nature of the data set: Protac activity at CRBN/HPGDS in human KU812 cells assessed as induction of HPGDS degradation at 10 to 100 nM incubated for 24 hrs followed by compound washout and further incubated for 6 hrs in compound-free medium by Western blot analysis. The class given is cell-based. The settings on record: KU812 cell line, dose 10-100 nM. The procedure, abridged: (§2)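 KU812 cells incubated with compounds 24 h, washed four times, then held 6 h in compound-free medium. Western blot H-PGDS/β-actin normalized to vehicle as 100; means ± SD, n = 3; two-tailed t test.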

Data set [8] deals with T1, Hematopoietic prostaglandin D synthase. In words: Inhibition of recombinant human HPGDS expressed in Escherichia coli BL21 (DE3) measured after 3 mins by spectrophotometric analysis.
Data set [9] shares this target. In words: Binding affinity to recombinant human HPGDS expressed in Escherichia coli BL21 (DE3) measured after 1 hr by fluorescence polarization assay. The procedure, abridged: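 Competitive binding to H-PGDS read by fluorescence polarization with a fluorescence probe.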
Background: Fluorescence polarisation rises when a labelled molecule tumbles more slowly, as on binding a larger partner.

Data set [10] concerns the target T2, Protein cereblon/Hematopoietic prostaglandin D synthase (Homo sapiens). Nature of the data set: Induction of CRBN-mediated HPGDS degradation in human KU812 cells at 10 to 100 nM incubated for 24 hrs followed by compound washout and further incubated for 6 hrs in compound-free medium by Western blot analysis. The class given is cell-based. The settings on record: KU812 cell line, dose 10-100 nM. An outline of the steps: as §2

Data set [11] deals with T1, Hematopoietic prostaglandin D synthase. In words: Induction of HPGDS degradation in human KU812 cells at 1 uM measured after 6 hrs in presence of pomalidomide by Western blot analysis. It counts as cell-based. The settings on record: KU812 cell line. An outline of the steps: as §1
The target is the same in data set [12]. In words: Inhibition of recombinant human HPGDS using [14C]-PGH2 as substrate preincubated for 1 min in presence of MgCl2 followed by substrate addition and measured after 45 mins by radioactive imaging analysis.
In data set [13] the target is T2, Protein cereblon/Hematopoietic prostaglandin D synthase (Homo sapiens). Nature of the data set: Protac activity at CRBN/HPGDS in human KU812 cells assessed as induction of HPGDS degradation at 100 nM measured after 6 hrs in presence of ubiquitin-activating enzyme inhibitor MLN7243 by Western blot analysis. The class given is cell-based. The settings on record: KU812 cell line. An outline of the steps: (§3)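 KU812 cells given 100 nM degrader with or without 10 μM MG132 or 10 μM MLN7243 for 6 h. Western blot H-PGDS/β-actin normalized to vehicle as 100; means ± SD, n = 3.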

Data set [14] has the same target. In words: Protac activity at CRBN/HPGDS in human KU812 cells assessed as induction of HPGDS degradation at 100 nM measured after 6 hrs in presence of proteasome inhibitor MG132 by Western blot analysis. It counts as cell-based. The settings on record: KU812 cell line. The procedure, abridged:
as §3

Data set [15] has the same target. In words: Competitive binding affinity to HPGDS in human KU812 cells assessed as induction of CRBN-mediated degradation of HPGDS at 100 nM after 6 hrs in presence of excess pomalidomide by Western blot analysis. It counts as cell-based. The settings on record: KU812 cell line. The procedure, abridged: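 KU812 cells given 100 nM degrader and/or 10 μM pomalidomide for 6 h. Western blot H-PGDS/β-actin normalized to vehicle as 100; means ± SD, n = 3.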

Data set [16] shares this target. In words: Protac activity at CRBN/HPGDS in human KU812 cells assessed as induction of HPGDS degradation at 1 uM measured after 6 hrs by Western blot analysis. It counts as cell-based. The settings on record: KU812 cell line. The procedure, abridged: as §1
Data set [17] deals with KU812. In words: Effect on HPGDS mRNA expression in human KU812 cells up to 1000 nM measured after 6 hrs by SYBR green based qRT-PCR analysis. It counts as functional, cell-based. The settings on record: dose nM <=1000, time 6.0 hrs. An outline of the steps: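 KU812 cells treated with the indicated concentrations for 6 h. H-PGDS mRNA expressed relative to vehicle, set to 1; means ± SD, n = 3; two-tailed Student's t test versus vehicle.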

Data set [18] addresses Protein cereblon/G2/mitotic-specific cyclin-B1 (Homo sapiens) (UniProt P14635+Q96SW2). In words: Protac activity at CRBN/Cyclin B1 in human KU812 cells assessed as decrease in cyclin B1 protein level by measuring protein turnover at 100 nM measured within 6 hrs in presence of protein synthesis inhibitor cycloheximide by Western blot analysis. It counts as cell-based. The settings on record: KU812 cell line. An outline of the steps:
(§4)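 KU812 cells given 10 μg/mL cycloheximide with or without 100 nM degrader for the indicated periods. H-PGDS/β-actin and cyclin B1/β-actin ratios by Western blot, normalized to time 0 control as 100; means ± SD, n = 3.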

Data set [19] addresses T2, Protein cereblon/Hematopoietic prostaglandin D synthase (Homo sapiens). Nature of the data set: Protac activity at CRBN/HPGDS in human KU812 cells assessed as decrease in HPGDS protein level by measuring protein turnover at 100 nM measured within 6 hrs in presence of protein synthesis inhibitor cycloheximide by Western blot analysis. The class given is cell-based. The settings on record: KU812 cell line. An outline of the steps:
as §4

The target is the same in data set [20]. Nature of the data set: Protac activity at CRBN/HPGDS in human MEG01s cells assessed as reduction in HPGDS protein level up to 1000 nM measured after 6 hrs by Western blot analysis. The class given is cell-based. The settings on record: dose nM <=1000, time 6.0 hrs.
For data set [21] the target is unchanged. Nature of the data set: Protac activity at CRBN/HPGDS in human KU812 cells assessed as reduction in HPGDS protein level at >=10 nM measured after 3 hrs by Western blot analysis. It counts as cell-based. The settings on record: KU812 cell line, dose nM >=10, time 3.0 hrs. An outline of the steps:
(§5)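 KU812 cells exposed to graded concentrations for 3, 6 or 24 h. Western blot; H-PGDS/β-actin ratio normalized to vehicle control as 100; means ± SD, n = 3.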

Data set [22] shares this target. In words: Protac activity at CRBN/HPGDS in human KU812 cells assessed as reduction in HPGDS protein level at 100 to 1000 nM measured after 3 hrs by Western blot analysis. The class given is cell-based. The settings on record: KU812 cell line, dose 100-1000 nM. The procedure, abridged: as §5
The target is the same in data set [23]. Nature of the data set: Protac activity at CRBN/HPGDS in human KU812 cells assessed as reduction in HPGDS protein level at >=10 nM measured after 6 to 24 hrs by Western blot analysis. It counts as cell-based. The settings on record: KU812 cell line, dose nM >=10, time 6-24 hrs. The procedure, abridged:
as §5

The nature of data set [24]: Protac activity at CRBN/AKR1B1 in human KU812 cells assessed as reduction in AKR1B1 protein level up to 1000 nM measured after 24 hrs by Western blot analysis. The settings on record: KU812 cell line, dose nM <=1000, time 24.0 hrs.
Data set [25] deals with Protein cereblon/Prostaglandin E synthase (Homo sapiens). Nature of the data set: Protac activity at CRBN/MPGES-1 in human KU812 cells assessed as reduction in MPGES-1 protein level up to 1000 nM measured after 24 hrs by Western blot analysis. The settings on record: KU812 cell line, dose nM <=1000, time 24.0 hrs.

For `Nc1cccc2c1C(=O)N(C1CCC(=O)NC1=O)C2=O` (stereo not given), the outcome in [1] was inactive.
For the molecule `CON(C)C(=O)c1[nH]c(C)c(-c2nc3cc(C(=O)c4ccccc4)ccc3[nH]2)c1C`, in data set [2], the half-maximal inhibitory concentration (IC50) was determined as 23 nM.
As to `CN[C@@H](C)C(=O)N[C@H](C(=O)N1CCC[C@H]1c1nc(C(=O)c2cccc(OCCOCCOCC(=O)N3CCN(C(=O)C4CCN(c5ccc(NC(=O)c6cnc(Oc7ccccc7)nc6)cc5)CC4)CC3)c2)cs1)C1CCCCC1`, the result in data set [3] was inactive.
As for `CN1C(=O)CCC(N2C(=O)c3cccc(NCCOCCOCCOCCOCCOCCC(=O)N4CCN(C(=O)C5CCN(c6ccc(NC(=O)c7cnc(Oc8ccccc8)nc7)cc6)CC5)CC4)c3C2=O)C1=O` (stereo not given), the inhibition result in data set [4] is “inactive”. Also, the solubility entry in data set [5] is reported as “Soluble”. Also, the inhibition result in [6] was “Active”. Moreover, the outcome in data set [7] was inactive. For the same molecule, the concentration for half-maximal inhibition (IC50) in data set [8] and in data set [9] was 320 nM each time.
On to `O=C(Nc1ccc(N2CCC(C(=O)N3CCOCC3)CC2)cc1)c1cnc(Oc2ccccc2)nc1`, for which the inhibition result in data set [4] was “inactive”. Further, the inhibition entry in data set [6] is “Active”. The result in data set [10] and in data set [11] was inactive. Besides, the half-maximal inhibitory concentration (IC50) in [8] is 71 nM; in data set [9], 320 nM; in data set [12], 71 nM.
Turning to `O=C1CCC(N2C(=O)c3cccc(NCCOCCOCCOCCOCCOCCC(=O)N4CCN(C(=O)C5CCN(c6ccc(NC(=O)c7cnc(Oc8ccccc8)nc7)cc6)CC5)CC4)c3C2=O)C(=O)N1` (stereo not given), the inhibition result in data set [4] and in data set [6] was “Active” throughout. The solubility result in data set [5] is listed as “Soluble”. Also, the outcome in [7], in [16], in data set [19], in data set [20], in data set [21] and in data set [22] was Active. In addition, in data set [23], the result was Active. Moreover, the IC50 in data set [8] worked out at 266 nM; in data set [9], 320 nM. The outcome in [13], in [14], in data set [15], in data set [17], in data set [18] and in data set [24] was inactive. In addition, in data set [25], the outcome was inactive.

As a reminder, the IC50 is the concentration at which inhibition is half-maximal.
